Source: ChEMBL document CHEMBL1147940, “Differential receptor binding characteristics of consecutive phenylalanines in micro-opioid specific peptide ligand endomorphin-2” (Bioorg Med Chem, 2007)
Residues, ends and D or L forms follow the SMILES beside them.

Legend:
[1] = biological target: Delta-type opioid receptor (Rattus norvegicus, UniProt P33533); assay: Displacement of [3H]deltorphin2 from delta opioid receptor in rat brain membrane; assay type: cell membranes
Mu-type opioid receptor = Mu-type opioid receptor (Rattus norvegicus, UniProt P33535); assay: Displacement of [3H]DAGO from mu opioid receptor in rat brain membrane; assay type: cell membranes
[2] = biological target: Opioid receptors; mu & delta (Rattus norvegicus) (UniProt P33533+P33535); assay: Selectivity for rat mu opioid receptor over rat delta opioid; assay type: protein assay
How it was run: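 Ratio of IC50 values from [3H]deltorphin II (delta) and [3H]DAGO (mu) displacement on rat brain membranes. Each used 0.25 nM tracer, 60 min incubation at room temperature in Tris-HCl pH 7.55 with 0.1% BSA and bacitracin, and filtration with scintillation counting.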

Chain of Delta-type opioid receptor (P33533 whole entry): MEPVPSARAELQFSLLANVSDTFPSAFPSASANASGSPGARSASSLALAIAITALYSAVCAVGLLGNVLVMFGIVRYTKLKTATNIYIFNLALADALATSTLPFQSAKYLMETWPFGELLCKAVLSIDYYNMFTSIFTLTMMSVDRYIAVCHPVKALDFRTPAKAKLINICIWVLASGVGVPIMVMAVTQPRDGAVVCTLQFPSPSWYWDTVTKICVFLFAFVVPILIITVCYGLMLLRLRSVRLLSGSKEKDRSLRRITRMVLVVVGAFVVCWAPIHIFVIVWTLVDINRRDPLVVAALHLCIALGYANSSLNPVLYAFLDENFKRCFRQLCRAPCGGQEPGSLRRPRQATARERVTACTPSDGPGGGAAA
Chain of Opioid receptors; mu & delta (Rattus norvegicus) (P33533 whole entry, looked up): as the sequence (P33533 whole entry) above
Chain of Opioid receptors; mu & delta (Rattus norvegicus) (P33535 whole entry, looked up): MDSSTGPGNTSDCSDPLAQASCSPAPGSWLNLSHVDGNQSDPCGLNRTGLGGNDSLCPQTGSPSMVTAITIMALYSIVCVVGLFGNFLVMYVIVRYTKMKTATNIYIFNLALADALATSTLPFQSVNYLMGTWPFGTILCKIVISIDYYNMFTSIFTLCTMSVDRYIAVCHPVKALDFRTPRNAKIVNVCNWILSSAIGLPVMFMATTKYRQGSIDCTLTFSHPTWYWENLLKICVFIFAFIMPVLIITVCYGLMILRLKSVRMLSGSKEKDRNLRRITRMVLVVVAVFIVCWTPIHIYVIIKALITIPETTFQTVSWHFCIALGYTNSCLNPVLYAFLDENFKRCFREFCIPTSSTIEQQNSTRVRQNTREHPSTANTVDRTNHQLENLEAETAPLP
Chain of Mu-type opioid receptor (P33535 whole entry): as the sequence (P33535 whole entry, looked up) above

| Compound | IC50 [1] | IC50 (Mu-type opioid receptor) | Ratio IC50 [2] |
| --- | --- | --- | --- |
| CC(C)[C@H](NC(=O)[C@H](Cc1ccccc1)NC(=O)[C@@H]1CCCN1C(=O)[C@@H](N)Cc1ccc(O)cc1)C(N)=O (H-YPFV-NH2) | > 1000 µM | 0.0765 µM |  |
| NC(=O)[C@H](Cc1c[nH]c2ccccc12)NC(=O)[C@H](Cc1ccccc1)NC(=O)[C@@H]1CCCN1C(=O)[C@@H](N)Cc1ccc(O)cc1 (H-YPFW-NH2) | > 1000 µM | 0.0871 µM |  |
| NC(=O)[C@H](Cc1c(F)c(F)c(F)c(F)c1F)NC(=O)[C@H](Cc1ccccc1)NC(=O)[C@@H]1CCCN1C(=O)[C@@H](N)Cc1ccc(O)cc1 | 8.04 µM | 0.00274 µM | 1000 |
| NC(=O)[C@H](Cc1c[nH]cn1)NC(=O)[C@H](Cc1ccccc1)NC(=O)[C@@H]1CCCN1C(=O)[C@@H](N)Cc1ccc(O)cc1 (H-YPFH-NH2) | > 1000 µM | 0.138 µM |  |
| NC(=O)[C@H](CC1CCCCC1)NC(=O)[C@H](Cc1ccccc1)NC(=O)[C@@H]1CCCN1C(=O)[C@@H](N)Cc1ccc(O)cc1 (HELM PEPTIDE1{Y.P.F.[Cha].[am]}$$$$V2.0) | 11.4 µM | 0.917 µM | 21.3 |
| NC(=O)[C@H](Cc1ccccc1)NC(=O)[C@H](CC1CCCCC1)NC(=O)[C@@H]1CCCN1C(=O)[C@@H](N)Cc1ccc(O)cc1 (HELM PEPTIDE1{Y.P.[Cha].F.[am]}$$$$V2.0) | 3.15 µM | 0.148 µM | 21.3 |
| NCCCC[C@H](NC(=O)[C@H](Cc1ccccc1)NC(=O)[C@@H]1CCCN1C(=O)[C@@H](N)Cc1ccc(O)cc1)C(N)=O (H-YPFK-NH2) |  | 0.408 µM |  |
| CCCC[C@H](NC(=O)[C@@H]1CCCN1C(=O)[C@@H](N)Cc1ccc(O)cc1)C(=O)N[C@@H](Cc1ccccc1)C(N)=O (HELM PEPTIDE1{Y.P.[Nle].F.[am]}$$$$V2.0) | 15.2 µM | 0.23 µM | 66.1 |
| NCCCC[C@H](NC(=O)[C@@H]1CCCN1C(=O)[C@@H](N)Cc1ccc(O)cc1)C(=O)N[C@@H](Cc1ccccc1)C(N)=O (H-YPKF-NH2) |  | > 1000 µM |  |
| C[C@H](NC(=O)[C@H](Cc1ccccc1)NC(=O)[C@@H]1CCCN1C(=O)[C@@H](N)Cc1ccc(O)cc1)C(N)=O (H-YPFA-NH2) |  | 0.0854 µM |  |
| NC(=O)[C@H](Cc1ccccc1)NC(=O)[C@H](Cc1c[nH]cn1)NC(=O)[C@@H]1CCCN1C(=O)[C@@H](N)Cc1ccc(O)cc1 (H-YPHF-NH2) | > 1000 µM | 4.49 µM |  |
| CCCC[C@H](NC(=O)[C@H](Cc1ccccc1)NC(=O)[C@@H]1CCCN1C(=O)[C@@H](N)Cc1ccc(O)cc1)C(N)=O (HELM PEPTIDE1{Y.P.F.[Nle].[am]}$$$$V2.0) | > 1000 µM | 0.0339 µM |  |
| CC(C)C[C@H](NC(=O)[C@@H]1CCCN1C(=O)[C@@H](N)Cc1ccc(O)cc1)C(=O)N[C@@H](Cc1ccccc1)C(N)=O (H-YPLF-NH2) | > 1000 µM | 0.926 µM |  |
| C[C@H](NC(=O)[C@@H]1CCCN1C(=O)[C@@H](N)Cc1ccc(O)cc1)C(=O)N[C@@H](Cc1ccccc1)C(N)=O (H-YPAF-NH2) |  | 3.81 µM |  |
| C[C@@H](NC(=O)[C@@H](N)Cc1ccc(O)cc1)C(=O)NCC(=O)N(C)[C@@H](Cc1ccccc1)C(=O)NCCO [DAMGO] | 0.727 µM |  |  |
| NC(=O)[C@H](Cc1ccccc1)NC(=O)[C@H](Cc1c(F)c(F)c(F)c(F)c1F)NC(=O)[C@@H]1CCCN1C(=O)[C@@H](N)Cc1ccc(O)cc1 | 11.7 µM | 0.0117 µM | 1000 |
| CC(C)[C@H](NC(=O)[C@@H]1CCCN1C(=O)[C@@H](N)Cc1ccc(O)cc1)C(=O)N[C@@H](Cc1ccccc1)C(N)=O (H-YPVF-NH2) | > 1000 µM | 2.65 µM |  |
| NC(=O)[C@H](Cc1ccccc1)NC(=O)[C@H](Cc1ccc(O)cc1)NC(=O)[C@@H]1CCCN1C(=O)[C@@H](N)Cc1ccc(O)cc1 (H-YPYF-NH2) | 5.72 µM | 1.1 µM | 5.2 |
| CC(C)C[C@H](NC(=O)[C@H](Cc1ccccc1)NC(=O)[C@@H]1CCCN1C(=O)[C@@H](N)Cc1ccc(O)cc1)C(N)=O (H-YPFL-NH2) | > 1000 µM | 0.062 µM |  |
| NC(=O)[C@H](Cc1ccc(O)cc1)NC(=O)[C@H](Cc1ccccc1)NC(=O)[C@@H]1CCCN1C(=O)[C@@H](N)Cc1ccc(O)cc1 (H-YPFY-NH2) | 54.5 µM | 0.0622 µM | 5.2 |
